Data: ChEMBL document CHEMBL1122699, “A reappraisal of the effect upon thymidine kinase of thymidine derivatives carrying large groups at the 5'-position” (J Med Chem, 1984)

Columns and labels:
[1] = Thymidine kinase activity was measured by nonradiochemical assay method + TdR (percentage of the control rate measured in the presence of 5 uM Tdr)
Method in brief: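 Conditions match the radiochemical assay, but with 5 µM unlabeled TdR: 10 min at 37 °C, stopped by 20-fold dilution in ice-cold water. Nucleotides separated from nucleosides, freeze-dried, dephosphorylated overnight with alkaline phosphatase, then quantified as nucleosides by C18 HPLC (A254/A280). Expressed as % of the control rate with 5 µM TdR, mean of ≥2 experiments.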

L1210 [2] = experiment: The compound was tested for inhibition of thymidine kinase using […] at concentration 200 uM in L1210 cells; type: cell-based
Method in brief: (§1)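 Enzyme: L1210 ascites cell sonicate (50 mM Tris-HCl pH 7.8, 150 mM KCl), 100000g supernatant precipitated at 30% ammonium sulfate saturation. Reaction mix: 5 µM [3H]TdR, 2 mM ATP, 1 mM MgCl2, 10% Me2SO, 45 mM Tris pH 7.8, compound added in Me2SO. Run 10 min at 37 °C, stopped by boiling. [3H]TMP captured on PEI-cellulose, eluted with HCl, counted. % inhibition given as mean ± SE of n determinations.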

[3] = Thymidine kinase activity was measured by nonradiochemical assay method - TdR (percentage of the control rate measured in the presence of 5 µM TdR)
[4] = Thymidine kinase activity was measured by radio chemical assay method
Method in brief: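 Same L1210 ammonium sulfate enzyme fraction and mix: 5 µM [3H]TdR, 2 mM ATP, 1 mM MgCl2, 10% Me2SO, 45 mM Tris-HCl pH 7.8, 37 °C. Stopped by boiling. [3H]TMP bound to PEI-cellulose squares and counted. Run in parallel with the HPLC assay. Activity given as % of the control rate, mean of at least two experiments.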

L1210 [5] = experiment: The compound was tested for inhibition of thymidine kinase using […] at concentration 250 uM in L1210 cells; type: cell-based; method in brief: as §1
L1210 [6] = experiment: The compound was tested for inhibition of thymidine kinase using […] at concentration 125 uM in L1210 cells; type: cell-based; method in brief: as §1
L1210 [7] = experiment: The compound was tested for inhibition of thymidine kinase using […] at concentration 50 uM in L1210 cells; type: cell-based; method in brief: as §1

Structure (SMILES) | Activity [1] | Activity [3] | Activity [4] | inhibition (L1210 [2]) | inhibition (L1210 [5]) | inhibition (L1210 [6]) | inhibition (L1210 [7])
Cc1cn(C2CC(O)C(CNC(=O)COc3ccc(OCc4ccccc4)cc3)O2)c(=O)[nH]c1=O (stereo not given) |  |  |  |  |  | 0% | 
Cc1cn(C2CC(O)C(CNC(=O)COc3ccc(OCc4ccc([N+](=O)[O-])cc4)cc3)O2)c(=O)[nH]c1=O (stereo not given) |  |  |  |  |  | 1% | 
Cc1cn([C@H]2C[C@H](O)[C@@H](COCCOc3ccc(OCc4ccccc4)cc3)O2)c(=O)[nH]c1=O |  |  |  | 14% |  |  | 

Further lines, with some results ahead:

Activity [1] | Activity [3] | Activity [4] | Structure (SMILES) | inhibition (L1210 [2]) | inhibition (L1210 [5]) | inhibition (L1210 [6]) | inhibition (L1210 [7])
144 | 110 | 62 | Cc1cn([C@H]2C[C@H](O)[C@@H](COC(=O)COc3ccc(OCc4ccc([N+](=O)[O-])cc4)cc3)O2)c(=O)[nH]c1=O | 35% |  |  | 
152 | 118 | 65 | Cc1cn([C@H]2C[C@H](O)[C@@H](COC(=O)COc3ccc(OCc4ccccc4)cc3)O2)c(=O)[nH]c1=O |  | 33% |  | 
27 | 0 | 26 | Cc1cn([C@H]2C[C@H](O)[C@@H](CN)O2)c(=O)[nH]c1=O |  |  |  | 76%
